Screening data from PubChem BioAssay.
This is a sample that favours compounds with a hit; in the whole collection about 2% have one here.
Xi reactivation – activators of X-chromosome reactivation in mouse fibroblasts; hit rate 0.055% among 360,000; AID 743238; activation, % at 7.58 µM; XiGFP mouse fibroblasts, % GFP-positive cells imaging, 3 d; cells co-treated with 5-aza-dC sensitizer; scaled so ellipticine positive control = 100%;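 active means mean normalized replicate activation at least 10% and every replicate at or above 10%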;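 further: 0% = median of on-plate neutral control wells and 100% = ellipticine 6 µM median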
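Assay system – SV40-immortalized XiGFP fibroblast cells, line 68-5-11 · Buffer or medium – DMEM supplemented with 5-aza-dC as sensitizing agent · Dosing – one concentration, pinned · Benchmarks – positive control ellipticine, 6 µM final · Times – 3 days compound exposure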
RAD52 anneal inh – blocks human RAD52 DNA annealing; inhibition, % at 18.7 µM; hit rate 0.46% among 360,000; recombinant RAD52 DNA annealing, FRET fluorescence;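 active means every replicate showing at least 50% inhibition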
PglD inh – blocks C. jejuni PglD acetyltransferase activity; purified PglD enzyme, DTNB colorimetric CoA detection; inhibition, % at 12.5 µM; hit rate 0.098% among 360,000; in the data active means inhibition above about 16%, passing the limit was not always enough
RAD54 inh – inhibitors of human RAD54 branch migration. RAD54 Holliday junction branch migration, FAM/BHQ fluorescence. inhibition, % at 10.4 µM. hit rate 0.14% among 360,000;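 active means mean normalized replicate activity at least 40 and at least half of replicates scoring 40 or more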;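 further: 0% = median of neutral control wells and 100% = median of positive control wells; inhibitors cause a drop in the FAM fluorescence signal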
Target sequence (Q92698 whole entry, looked up): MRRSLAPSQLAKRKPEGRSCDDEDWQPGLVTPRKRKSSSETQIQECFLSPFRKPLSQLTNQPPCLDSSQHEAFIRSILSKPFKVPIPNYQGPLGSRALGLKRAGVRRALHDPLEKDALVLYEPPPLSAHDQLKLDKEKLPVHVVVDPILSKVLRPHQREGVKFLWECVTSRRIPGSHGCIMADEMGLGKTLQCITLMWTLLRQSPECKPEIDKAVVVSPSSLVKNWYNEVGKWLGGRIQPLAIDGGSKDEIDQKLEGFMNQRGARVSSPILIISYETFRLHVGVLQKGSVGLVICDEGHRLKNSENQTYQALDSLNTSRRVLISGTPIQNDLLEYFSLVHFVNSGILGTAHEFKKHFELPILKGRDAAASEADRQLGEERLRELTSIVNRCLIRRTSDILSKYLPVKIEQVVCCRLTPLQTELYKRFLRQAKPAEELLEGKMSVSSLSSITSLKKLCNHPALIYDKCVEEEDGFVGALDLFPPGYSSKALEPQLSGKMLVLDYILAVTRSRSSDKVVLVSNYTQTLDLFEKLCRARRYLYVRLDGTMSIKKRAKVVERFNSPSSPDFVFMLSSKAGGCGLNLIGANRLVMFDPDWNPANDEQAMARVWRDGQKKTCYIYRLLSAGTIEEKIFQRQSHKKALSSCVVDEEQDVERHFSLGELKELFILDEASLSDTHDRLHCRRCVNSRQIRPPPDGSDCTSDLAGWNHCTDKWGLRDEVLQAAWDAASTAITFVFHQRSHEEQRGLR
rRNA inh HTS – inhibits bacterial ribosomal RNA function over humanized ribosomes. E. coli WT GFP vs humanized-ribosome RFP mutants, fluorescence, 24 h; active compounds read low; DMSO median 0, no signal -100. GFP signal change (wild-type ribosome), % (test concentration not listed). hit rate 1.6% among 350,000. AID 720706;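 active means significant combined selectivity score with lowered wild-type GFP, culture density cut under 30%, mutant RFP and density less affected; inactive means any of these conditions unmet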
E-sel inducer – E-selectin induction on HUVECs; P16581; HUVEC E-selectin immunofluorescence imaging; normalized: neutral wells 0, TNF-alpha wells 100; activation, % at 7.58 µM; hit rate 0.37% among 260,000; AID 686992;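 active means mean E-selectin-positive cell signal at least 10% of the positive control, reached in at least 60% of replicates, without over 20% cell loss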
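System: HUVEC, human umbilical vein endothelial cells; quantity: 3,000 cells/well; buffer or medium: EGM-2 medium, gelatin-coated wells; dosing: single-point compound dose; detection: immunofluorescence imaging; evaluation: % PE-positive cells; benchmarks: TNF-alpha, DMSO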
Active calls of the source: *; . = no result given; ! = not active in a repeat.

SMILES	Xi reactivation	RAD52 anneal inh	PglD inh	RAD54 inh	rRNA inh HTS	E-sel inducer
CN(C)CCC(=O)C(Cc1ccccc1)c1ccccc1 (stereo unspecified)	0	-14	3	-3	5	0
COC(=O)C(NC(=O)c1ccccc1)(Nc1nc(C)cs1)C(F)(F)F (stereo unspecified)	.	-14	1	0	-42*	.
CN1CCc2cc3c(c4c2[C@H]1[C@H](O)c1ccccc1-4)OCO3	0	46	-4	99*	-56	0
C[C@@H]1CN([C@H](C)CO)S(=O)(=O)c2ccc(Br)cc2O[C@@H]1CN(C)C(=O)C1CCCCC1	0	.	.	.	6	0
COc1ccc(CNC(=S)Nc2ccc(F)c(Cl)c2)cc1OC	0	-15	.	.	-27*	0
COc1ccc(NCC(=O)N/N=C2\CCc3ccccc32)cc1	1	-5	.	.	-1	11
O=c1oc(-c2cccc(Cl)c2)nc2c1cnn2-c1ccccc1	.	.	-1	3	.	.
C[C@@H]1CN([C@H](C)CO)C(=O)Cc2cc(NC(=O)Nc3ccc(F)cc3)ccc2O[C@H]1CN(C)S(=O)(=O)c1ccc(F)cc1	-1	17	-2	4	-4	1
O=C(COn1nnc2ccc(S(=O)(=O)N3CCOCC3)cc21)Nc1c(F)c(F)c(F)c(F)c1F	0	-13	-4	0	-20*	.
FC(F)(F)COc1nc(N/N=C/c2cccnc2)nc(N2CCCCC2c2ccccn2)n1 (stereo unspecified)	0	-4	4	-1	-33*	11
COc1cccc(S(=O)(=O)N2C[C@@H]3N[C@H](C2)C3c2ccc(-c3cccc(C)c3)cc2)c1 (stereo partly specified)	0	57*!	.	.	2	1
Cc1ccc(NC(=S)Nc2ccc(Cl)c(Cl)c2)c(OC(F)F)c1	0	-6	.	.	-41*	2
CCOc1ccc(CCNC(=O)CCn2ccc3cc(S(=O)(=O)N4CCCC4)ccc32)cc1	0	-6	-4	7	-21*	.
O=C(Cn1c(=O)n(Cc2ccco2)c(=O)c2c3c(sc21)CCCCC3)c1ccccc1	.	-7	4	6	-19*	.
CC(C)[C@@H]1CC=CC[C@H](C)Oc2ccccc2C(=O)N(C)[C@H](C(C)C)C(=O)N1 (mixture of isomers)	0	.	.	.	-14	.
COc1ccc(/C=N/NC(=S)NCCc2ccccc2)cc1	0	-10	-2	7	-22*	0
CC(C)NC(=O)N(C)C[C@H]1Oc2ccc(NC(=O)CCC(F)(F)F)cc2CC(=O)N([C@H](C)CO)C[C@@H]1C	0	-2	10	-32	6	43*
Cn1c(SCC(=O)N2CCCC2)nc2ccccc21	0	-3	.	.	8	3
Oc1cc(NCc2ccc(F)cc2)cc2cccnc12	1	-5	1	3	3	0
CCOC(=O)C1CCCN(S(=O)(=O)c2cccc3nsnc23)C1 (stereo unspecified)	0	-4	-1	13	2	.
O=C(Nc1cccc2cccnc12)c1ccccc1Cl	0	-1	1	2	-3	0
Cc1ccc(N(C)S(=O)(=O)c2ccc3c(c2)CC(C)N3C(=O)C2CC2)cc1 (stereo unspecified)	0	-12	.	.	-10	0
NNC(=O)Cc1csc(-c2ccccc2)n1	0	-12	.	.	-28*	.
Nc1ccc(-c2nc3ccc(N)cc3[nH]2)cc1	0	-4	.	.	-16	0
C(=N\N1CCN(c2ccccn2)CC1)/c1cccc2ccccc12	0	0	0	-4	-21*	0
SMILES	Xi reactivation	RAD52 anneal inh	PglD inh	RAD54 inh	rRNA inh HTS	E-sel inducer
CN(C)CC#Cc1ccc([C@@H]2[C@H]3CN(C(=O)Cc4ccccc4)CC(=O)N3[C@H]2CO)cc1	0	-9	.	.	4	0
CCCN1C[C@H](C)[C@H](OC)CN(C)C(=O)c2ccc(NS(C)(=O)=O)cc2OC[C@@H]1C	0	0	-1	0	2	0
COc1ccc(C(=O)NC(=S)Nc2ccc(CN3CCCCC3)cc2)cc1Cl	0	27	.	.	-20*	0
O=C(C[C@H]1CC[C@H]2[C@@H](COC[C@H](O)CN2S(=O)(=O)c2ccccc2)O1)NCC1CCCCC1	0	83*	-1	-1	-3	0
Cc1ccc(SCc2[nH]nc3c2C(c2ccc(C)o2)C(C#N)=C(N)O3)cc1 (stereo unspecified)	.	-12	-5	-9	-37*	.
N#Cc1cccnc1N1CCN(C(=O)c2ccccc2)CC1	0	-12	9	1	6	0
CC(C)CC#Cc1ccc([C@@H]2[C@H](CO)N3C(=O)CN(S(=O)(=O)c4cccc(F)c4)C[C@@H]23)cc1	0	-20	.	.	8	0
CC[C@@H]1C/C=C\C[C@@H](c2ccc(F)cc2)NC(=O)CCC(=O)N1	0	.	.	.	0	.
COc1ccc(NC(=O)N(C)C[C@H]2Oc3ncc(-c4ccc(C#N)cc4)cc3C(=O)N([C@H](C)CO)C[C@H]2C)cc1	-1	9	1	-1	-1	0
CC(C)C(=O)Nc1nnc(NC(=S)Nc2ccccc2)s1	1	-17	3	-1	-34*	.
c1ccc(Cn2cc(CSc3ccccc3)nn2)cc1	0	-7	5	-11	-33*	0
CCOC(=O)c1[nH]c2ccccc2c1NC(=O)c1ccc(Br)o1	.	-5	2	-12	-19*	.
S=c1[nH]nc(-c2cc(-c3ccccc3)n[nH]2)n1/N=C/c1ccccc1	0	-14	4	-1	-15*	0
